Experimental findings from article PMC3511619 (Journal of ethnopharmacology, 2012) are described below.

SMILES strings stand for the structures. Some results are limits rather than exact numbers.

One series deals with MH14 cells. Put plainly: MTT assay. The note with it: for effect on cell growth / influence on cell viability / toxicity: 48 h, MH14 cells; for influence on cell viability: 2 μM and 10 μM; for toxicity: 50 μM and 100 μM.
The subject of series [1] is HCV subgenomic replicon (HCV RNA) in MH14 cells. Put plainly: Quantitation of HCV RNA by RT-PCR in MH14 cells. The series is classed as cell-based, Hepatitis C virus. The following applies: for inhibition of HCV RNA replication: 500 μM; for HCV replication reduced: 100 μM. The procedure, abridged: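 MH14 cells carrying a stable HCV subgenomic replicon were kept at 37 °C, 5% CO2 in DMEM with 10% FBS, penicillin/streptomycin, glutamine and 300 μg/ml G418. Cells were grown 60 h with or without test compound dissolved in DMSO. Total RNA was TRIzol-extracted. HCV RNA was reverse-transcribed with an HCV-specific primer and PCR-amplified for 25 cycles (1 min each at 94, 52, 72 °C). GAPDH mRNA served as internal control.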

A further series addresses HCV NS5B (Hepatitis C virus genotype 1b, UniProt P26663). Kind of series: RdRp assay. Type of series: biochemical. The note with it: for IC50, inhibition of NS5B RdRp activity in vitro: single isolates; for IC90: read-out: IC90, RdRp activity of HCV NS5B.
In series [2] the test system is HCV subgenomic replicon (NS5B, NS5A expression) in MH14 cells. The series is classed as cell-based, Hepatitis C virus. The note with it: for viral replication reduced (first statement, Fig. 4 B, C): cell culture system; for inhibition at 100 µM: Hepatitis C virus, MH14, read-out: inhibition of NS5B. The procedure, abridged:
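MH14 cells with stably replicating HCV subgenomic replicon, grown at 37 °C, 5% CO2 in DMEM with 10% FBS, penicillin/streptomycin, glutamine and 300 μg/ml G418. Cells were exposed to DMSO-dissolved test compound for 48 h, washed, lysed in SDS buffer, boiled, and clarified. Blots were probed with anti-NS5B, NS5A or actin (1:500, overnight, 4 °C), then HRP secondary (1:5,000, 1 h). Chemiluminescent detection used β-actin as the loading control.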

Series [3] concerns p53 expression in peripheral blood mononuclear cells (PBMC). Put plainly: p53 expression in peripheral blood mononuclear cells. Type of series: cell-based.
In series [4] the test system is tumor suppressor protein, p53. Kind of series: p53 expression. Type of series: cell-based. The following applies: cells not given.
Another series deals with HCV NS5B (CΔ21) (Hepatitis C virus genotype 1b, UniProt P26663). Put plainly: Fluorescence quenching binding assay. The note with it: for time to binding equilibrium with NS5B (fluorescence quenched): data not shown.

In general, IC50 refers to the midpoint of a concentration-inhibition curve. A lower IC50 goes with higher potency. Turning to `O=C(O)c1ccc(O)c(O)c1` [Compound 1, 3,4-dihydroxybenzoic acid], in the series with MH14 cells, the “effect on cell growth” value is “enhanced cellular proliferation”. In addition, the “inhibition of HCV RNA replication” value in series [1] is given as “inhibited HCV RNA replication only at very high concentrations”. The IC50 on HCV NS5B worked out at 400 µM.
With `O=C(O)c1ccc(O)cc1` [Compound 2, 4-hydroxybenzoic acid], the “effect on cell growth” value in the series with MH14 cells is “enhanced cellular proliferation”. Further, the “inhibition of HCV RNA replication” value in series [1] is listed as “inhibited HCV RNA replication only at very high concentrations”. Moreover, the “IC50, inhibition of NS5B RdRp activity in vitro” value against HCV NS5B is “did not inhibit”.
For orientation: inhibition means the percentage by which the read-out fell short of the control. Broadly, the IC90 is the concentration at which the effect reaches the 90% level. As usually defined, the Kd is the constant that tells how readily two partners part at equilibrium. In the case of `O=c1cc(-c2ccc(O)c(O)c2)oc2cc(O)cc(O)c12` [Compound 3, luteolin], in the series on MH14 cells, the “cytotoxicity in MH14 cell” value is given as “comparable high cytotoxicity”. The “HCV replication inhibited, judged by HCV RNA level” value (from here on “HCV replication inhibited, judged”) in series [1] (50 μM) stood at 50%. Further, the HCV replication reduced entry in series [1] is given as “approximately 80%”. The “viral replication reduced (first statement, Fig. 4 B, C)” value in series [2] (50 μM) is approximately 50%. Moreover, in series [2], the inhibition at 100 µM was more than 90%. In addition, at HCV NS5B, the IC50 stood at 11.3 µM and the IC90 is 52 µM. In series [3], the “effect on p53 expression” value is reported as “no effect”. Further, the “effect on tumor suppressor protein p53” value in series [4] was “strongly up-regulate”. On HCV NS5B (CΔ21), binding was characterised by a dissociation constant (Kd) of 31.5 µM and the “time to binding equilibrium with NS5B (fluorescence quenched)” value (from here on “time to binding equilibrium with NS5B”) was not above 1 min.
Consider `COc1cc(O)c2c(c1)oc(=O)c1c3cc(O)c(O)cc3oc21` [Compound 4, wedelolactone], for which, in the series with MH14 cells, the “influence on cell viability” value is recorded as “no influence on cell viability” and the toxicity result is “toxic”. The “HCV replication inhibited, judged” value in series [1] (10 μM) is reported as 30%. In addition, the “HCV replication inhibited, judged” value in series [1] (50 μM) stood at 80%. In addition, in series [2] (10 μM, MH14 cells, 48 h), the “inhibition of NS5B expression” value is listed as more than 80%. Besides, in series [2] (50 μM, MH14 cells, 48 h), the “NS5B expression by Western blot” value is “could not detect the expression of NS5B”. At HCV NS5B, the IC50 turned out to be 7.7 µM; the IC90 is 32 µM; the “IC50, inhibition of NS5B RdRp activity in vitro” value was “indistinguishable”. On HCV NS5B (CΔ21), the Kd came to 24.3 µM and the “time to binding equilibrium with NS5B” value is not above 1 min.
For `O=c1cc(-c2ccc(O)cc2)oc2cc(O)cc(O)c12` [Compound 5, apigenin], in the series with MH14 cells, the “cytotoxicity in MH14 cell” value is recorded as “comparable high cytotoxicity”, the “influence on cell viability” value is given as “no influence on cell viability” and the toxicity result is “toxic”. The “HCV replication inhibited, judged” value in series [1] (50 μM) is given as 50%. The HCV replication reduced in series [1] is given as approximately 90%. In series [2] (50 μM), the “viral replication reduced (first statement, Fig. 4 B, C)” value was approximately 50%. For the same molecule, the inhibition at 100 µM in series [2] was more than 90%. The molecule further showed an IC50 on HCV NS5B of 175 µM. Moreover, the “effect on p53 expression” value in series [3] is listed as “no effect”. In addition, in series [4], the “effect on tumor suppressor protein p53” value is “strongly up-regulate”. For the same molecule, at HCV NS5B (CΔ21), binding was characterised by a dissociation constant (Kd) of 122 µM and the “time to binding equilibrium with NS5B” value was not above 1 min.
